Measurements from ChEMBL document CHEMBL1150793, “In vitro susceptibilities of 217 clinical isolates of zygomycetes to conventional and new antifungal agents” (2007).
≈ marks a conversion by molar mass, not a printed value. Calls of active or inactive are those of the source. No cut-off for these calls is given here.

What was measured:
Rhizopus [1] = test: Antimicrobial activity against Rhizopus sp. after 24 hrs; type: functional
Procedure, shortened: (§1)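 Broth microdilution of clinical isolates following CLSI M38-A for filamentous fungi. The polyene and echinocandin agents were tested in antibiotic medium 3, and the other agents in RPMI 1640. Plates were incubated 24 h at 35°C and end points read visually. The echinocandin end point was the minimal effective concentration (MEC); the others were MICs.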

Rhizopus arrhizus [2] = test: Antimicrobial activity against Rhizopus arrhizus after 24 hrs; type: functional
Procedure, shortened: (§2)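 Clinical zygomycete isolates tested by broth microdilution in microtiter format, in essential agreement with CLSI M38-A for filamentous fungi. The polyene and echinocandin were tested in antibiotic medium 3, and the other agents in RPMI 1640. Plates were incubated for 24 h at 35°C, and end points were read visually. The echinocandin end point was taken as the minimal effective concentration.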

[3] = system: Rhizopus microsporus var. rhizopodiformis; test: Antimicrobial activity against Rhizopus microsporus var. rhizopodiformis after 24 hrs; type: functional; procedure, shortened: as §1
Mucor [4] = test: Antimicrobial activity against Mucor sp. after 24 hrs; type: functional; procedure, shortened: as §1
Absidia [5] = test: Antimicrobial activity against Absidia sp. after 24 hrs; type: functional, organism-based; procedure, shortened: as §2
Mucor circinelloides [6] = test: Antimicrobial activity against Mucor circinelloides after 24 hrs; type: functional; procedure, shortened: as §2
Rhizomucor [7] = test: Antimicrobial activity against Rhizomucor sp. after 24 hrs; type: functional; procedure, shortened: as §2
Lichtheimia corymbifera [8] = test: Antimicrobial activity against Absidia corymbifera after 24 hrs; type: functional; procedure, shortened: as §2
Cunninghamella [9] = test: Antimicrobial activity against Cunninghamella sp. after 24 hrs; type: functional; procedure, shortened: as §2
Apophysomyces elegans [10] = test: Antimicrobial activity against Apophysomyces elegans after 24 hrs; type: functional; procedure, shortened: as §2
Rhizopus [11] = test: Antimicrobial activity against Rhizopus sp. assessed as percent of susceptible isolates after 24 hrs; type: functional
Rhizopus arrhizus [12] = test: Antimicrobial activity against Rhizopus arrhizus assessed as percent of susceptible isolates after 24 hrs; type: functional
[13] = system: Rhizopus microsporus var. rhizopodiformis; test: Antimicrobial activity against Rhizopus microsporus var. rhizopodiformis assessed as percent of susceptible isolates after 24 hrs; type: functional
[14] = system: Rhizopus microsporus var. microsporus; test: Antimicrobial activity against Rhizopus microsporus var. microsporus assessed as percent of susceptible isolates after 24 hrs; type: functional
Mucor [15] = test: Antimicrobial activity against Mucor sp. after assessed as percent of susceptible isolates after 24 hrs; type: functional
Mucor circinelloides [16] = test: Antimicrobial activity against Mucor circinelloides assessed as percent of susceptible isolates after 24 hrs; type: functional
Rhizomucor [17] = test: Antimicrobial activity against Rhizomucor sp. assessed as percent of susceptible isolates after 24 hrs; type: functional
Absidia [18] = test: Antimicrobial activity against Absidia sp. assessed as percent of susceptible isolates after 24 hrs; type: functional
Lichtheimia corymbifera [19] = test: Antimicrobial activity against Absidia corymbifera assessed as percent of susceptible isolates after 24 hrs; type: functional
Cunninghamella [20] = test: Antimicrobial activity against Cunninghamella sp. assessed as percent of susceptible isolates after 24 hrs; type: functional
Apophysomyces elegans [21] = test: Antimicrobial activity against Apophysomyces elegans assessed as percent of susceptible isolates after 24 hrs; type: functional

## C[C@@H]1[C@H](O)[C@@H](C)/C=C/C=C/C=C/C=C/C=C/C=C/C=C/[C@H](O[C@@H]2O[C@H](C)[C@@H](O)[C@H](N)[C@@H]2O)C[C@@H]2O[C@](O)(C[C@@H](O)C[C@@H](O)[C@H](O)CC[C@@H](O)C[C@@H](O)CC(=O)O[C@H]1C)C[C@H](O)[C@H]2C(=O)O [AMPHOTERICIN B]
Rhizopus [1]
  MIC50: 0.25 µg/mL (≈ 0.271 µM)
  MIC90: 0.5 µg/mL (≈ 0.541 µM)
Rhizopus arrhizus [2]
  MIC50: 0.25 µg/mL (≈ 0.271 µM)
  MIC90: 0.25 µg/mL (≈ 0.271 µM)
[3]
  MIC50: 0.25 µg/mL (≈ 0.271 µM)
  MIC90: 0.25 µg/mL (≈ 0.271 µM)
Mucor [4]
  MIC50: 0.25 µg/mL (≈ 0.271 µM)
  MIC90: 0.5 µg/mL (≈ 0.541 µM)
Absidia [5]
  Activity: inactive
Mucor circinelloides [6]
  MIC50: 0.25 µg/mL (≈ 0.271 µM)
Rhizomucor [7]
  MIC50: 0.125 µg/mL (≈ 0.135 µM)
Lichtheimia corymbifera [8]
  MIC50: 0.25 µg/mL (≈ 0.271 µM)
Cunninghamella [9]
  MIC50: 1 µg/mL (≈ 1.08 µM)
Apophysomyces elegans [10]
  MIC50: 0.125 µg/mL (≈ 0.135 µM)
Rhizopus [11]
  Activity: 100%
Rhizopus arrhizus [12]
  Activity: 100%
[13]
  Activity: 100%
[14]
  Activity: 100%
Mucor [15]
  Activity: 94%
Mucor circinelloides [16]
  Activity: 100%
Rhizomucor [17]
  Activity: 100%
Absidia [18]
  Activity: 100%
Lichtheimia corymbifera [19]
  Activity: 100%
Cunninghamella [20]
  Activity: 63%
Apophysomyces elegans [21]
  Activity: 100%

## CC[C@H](C)C[C@H](C)CCCCCCCCC(=O)N[C@H]1C[C@@H](O)[C@@H](NCCN)NC(=O)[C@@H]2[C@@H](O)CCN2C(=O)[C@H]([C@H](O)CCN)NC(=O)[C@H]([C@H](O)[C@@H](O)c2ccc(O)cc2)NC(=O)[C@@H]2C[C@@H](O)CN2C(=O)[C@H]([C@@H](C)O)NC1=O [CASPOFUNGIN]
Rhizopus [1]
  MIC50: > 16 µg/mL
  MIC90: > 16 µg/mL
Rhizopus arrhizus [2]
  MIC50: > 16 µg/mL
[3]
  MIC50: > 16 µg/mL
Mucor [4]
  MIC50: > 16 µg/mL
  MIC90: > 16 µg/mL
Absidia [5]
  Activity: inactive
Mucor circinelloides [6]
  Activity: inactive
Rhizomucor [7]
  Activity: inactive
Lichtheimia corymbifera [8]
  Activity: inactive
Cunninghamella [9]
  Activity: inactive
Apophysomyces elegans [10]
  Activity: inactive
Rhizopus [11]
  Activity: 0%
Rhizopus arrhizus [12]
  Activity: 0%
[13]
  Activity: 0%
Mucor [15]
  Activity: 0%
Mucor circinelloides [16]
  Activity: 0%
Rhizomucor [17]
  Activity: 0%
Absidia [18]
  Activity: 0%
Lichtheimia corymbifera [19]
  Activity: 0%
Cunninghamella [20]
  Activity: 0%
Apophysomyces elegans [21]
  Activity: 0%

## OC(Cn1cncn1)(Cn1cncn1)c1ccc(F)cc1F [FLUCONAZOLE]
Rhizopus [1]
  MIC50: > 64 µg/mL
  MIC90: > 64 µg/mL
Rhizopus arrhizus [2]
  Activity: inactive
[3]
  Antimicrobial activity: inactive
Mucor [4]
  MIC50: > 64 µg/mL
Absidia [5]
  Activity: inactive
Mucor circinelloides [6]
  Activity: inactive
Rhizomucor [7]
  Activity: inactive
Lichtheimia corymbifera [8]
  Activity: inactive
Cunninghamella [9]
  Activity: inactive
Apophysomyces elegans [10]
  Activity: inactive
Rhizopus [11]
  Activity: 0%
Rhizopus arrhizus [12]
  Activity: 0%
[13]
  Activity: 0%
Mucor [15]
  Activity: 0%
Mucor circinelloides [16]
  Activity: 0%
Rhizomucor [17]
  Activity: 0%
Cunninghamella [20]
  Activity: 0%
Apophysomyces elegans [21]
  Activity: 0%

## Nc1nc(=O)[nH]cc1F [FLUCYTOSINE]
Rhizopus [1]
  Activity: inactive
Rhizopus arrhizus [2]
  Activity: inactive
[3]
  Activity: inactive
Mucor [4]
  MIC50: > 64 µg/mL
Mucor circinelloides [6]
  Activity: inactive
Cunninghamella [9]
  Activity: inactive
Rhizopus [11]
  Activity: 0%
Rhizopus arrhizus [12]
  Activity: 0%
[13]
  Activity: 0%
Mucor [15]
  Activity: 0%
Mucor circinelloides [16]
  Activity: 0%
Cunninghamella [20]
  Activity: 0%

## CCC(C)n1ncn(-c2ccc(N3CCN(c4ccc(OC[C@H]5CO[C@](Cn6cncn6)(c6ccc(Cl)cc6Cl)O5)cc4)CC3)cc2)c1=O (some centres not stated) [ITRACONAZOLE]
Rhizopus [1]
  MIC50: 0.5 µg/mL (≈ 0.709 µM)
  MIC90: 4 µg/mL (≈ 5.67 µM)
Rhizopus arrhizus [2]
  MIC50: 0.5 µg/mL (≈ 0.709 µM)
[3]
  MIC50: 0.5 µg/mL (≈ 0.709 µM)
Mucor [4]
  MIC50: 0.5 µg/mL (≈ 0.709 µM)
  MIC90: > 8 µg/mL
Absidia [5]
  Activity: inactive
Mucor circinelloides [6]
  Activity: inactive
Rhizomucor [7]
  Activity: inactive
Lichtheimia corymbifera [8]
  Activity: inactive
Cunninghamella [9]
  MIC50: 1 µg/mL (≈ 1.42 µM)
Apophysomyces elegans [10]
  MIC50: 0.125 µg/mL (≈ 0.177 µM)
Rhizopus [11]
  Activity: 62%
Rhizopus arrhizus [12]
  Activity: 50%
[13]
  Activity: 60%
[14]
  Activity: 0%
Mucor [15]
  Activity: 57%
Mucor circinelloides [16]
  Activity: 0%
Rhizomucor [17]
  Activity: 67%
Absidia [18]
  Activity: 50%
Lichtheimia corymbifera [19]
  Activity: 100%
Cunninghamella [20]
  Activity: 29%
Apophysomyces elegans [21]
  Activity: 80%

## CC(=O)N1CCN(c2ccc(OCC3COC(Cn4ccnc4)(c4ccc(Cl)cc4Cl)O3)cc2)CC1 (configuration not stated) [KETOCONAZOLE]
Rhizopus [1]
  MIC50: 1 µg/mL (≈ 1.88 µM)
Rhizopus arrhizus [2]
  Activity: inactive
[3]
  Activity: inactive
Mucor [4]
  Activity: inactive
Absidia [5]
  Activity: inactive
Mucor circinelloides [6]
  Activity: inactive
Rhizomucor [7]
  Activity: inactive
Lichtheimia corymbifera [8]
  Activity: inactive
Cunninghamella [9]
  Activity: inactive
Apophysomyces elegans [10]
  Activity: inactive
Rhizopus [11]
  Activity: 83%
Rhizopus arrhizus [12]
  Activity: 0%
[13]
  Activity: 0%
Mucor [15]
  Activity: 33%
Mucor circinelloides [16]
  Activity: 0%
Cunninghamella [20]
  Activity: 0%

## CC[C@@H]([C@H](C)O)n1ncn(-c2ccc(N3CCN(c4ccc(OC[C@@H]5CO[C@@](Cn6cncn6)(c6ccc(F)cc6F)C5)cc4)CC3)cc2)c1=O [POSACONAZOLE]
Rhizopus [1]
  MIC50: 0.25 µg/mL (≈ 0.357 µM)
  MIC90: 1 µg/mL (≈ 1.43 µM)
Rhizopus arrhizus [2]
  MIC50: 0.25 µg/mL (≈ 0.357 µM)
  MIC90: 1 µg/mL (≈ 1.43 µM)
[3]
  MIC50: 0.25 µg/mL (≈ 0.357 µM)
Mucor [4]
  MIC50: 0.5 µg/mL (≈ 0.713 µM)
  MIC90: 2 µg/mL (≈ 2.85 µM)
Absidia [5]
  Activity: inactive
Mucor circinelloides [6]
  Activity: inactive
Rhizomucor [7]
  Activity: inactive
Lichtheimia corymbifera [8]
  Activity: inactive
Cunninghamella [9]
  MIC50: 0.5 µg/mL (≈ 0.713 µM)
Apophysomyces elegans [10]
  MIC50: 0.03 µg/mL (≈ 0.0428 µM)
Rhizopus [11]
  Activity: 80%
Rhizopus arrhizus [12]
  Activity: 64%
[13]
  Activity: 78%
Mucor [15]
  Activity: 70%
Mucor circinelloides [16]
  Activity: 0%
Rhizomucor [17]
  Activity: 67%
Absidia [18]
  Activity: 100%
Lichtheimia corymbifera [19]
  Activity: 100%
Cunninghamella [20]
  Activity: 75%
Apophysomyces elegans [21]
  Activity: 83%

## C[C@@H](c1ncncc1F)[C@](O)(Cn1cncn1)c1ccc(F)cc1F [VORICONAZOLE]
Rhizopus [1]
  MIC50: 8 µg/mL (≈ 22.9 µM)
  MIC90: > 8 µg/mL
Rhizopus arrhizus [2]
  MIC50: > 8 µg/mL
[3]
  Antimicrobial activity: inactive
Mucor [4]
  MIC50: > 8 µg/mL
  MIC90: > 8 µg/mL
Absidia [5]
  Activity: inactive
Mucor circinelloides [6]
  Activity: inactive
Rhizomucor [7]
  Activity: inactive
Lichtheimia corymbifera [8]
  Activity: inactive
Cunninghamella [9]
  MIC50: > 8 µg/mL
  MIC90: > 8 µg/mL
Rhizopus [11]
  Activity: 5%
Rhizopus arrhizus [12]
  Activity: 0%
[13]
  Activity: 0%
Mucor [15]
  Activity: 0%
Mucor circinelloides [16]
  Activity: 0%
Rhizomucor [17]
  Activity: 0%
Absidia [18]
  Activity: 0%
Lichtheimia corymbifera [19]
  Activity: 0%
Cunninghamella [20]
  Activity: 10%
Apophysomyces elegans [21]
  Activity: 100%
